Hits are enriched below; roughly 3.6% of the tested compounds scored in any of these assays.
PERK inhibitor = block of dimerizer-induced PERK translation repression, primary screen, PERK inhibitor project, CHO PERK-DD cells, SEAP luminescence, HTS. CHO PERK-DD fusion, SEAP luminescence translation reporter. inhibition, % at 5.6 µM. actives 0.17% (n = 220,000);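 active means inhibition above the mean inhibition of all tested compounds plus 3 SD, set separately per screening campaign, cut at about 2.9% in these data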;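 further: PERK kinase domain activated by AP20187 dimerizer at 100 nM; 0% = DMSO with dimerizer and 100% = rapamycin at 8.4 µM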
HSF1 inh = HSF1 inhibitors in luciferase reporter cells, primary screen, cell-based, NIH3T3, luminescence; AID 2098, 2009; actives 0.77% (n = 300,000); activity change, negative = inhibition, % at 7.5 µM (by protocol); NIH3T3-HGL HSE-luciferase, MG132-induced, luminescence 8 h; active compounds read low;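 active means more than half of replicate wells show activity change below -50%, luminescence cut by over half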;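 further: luciferase reports HSF-1 transcriptional activity via heat shock element; 0% = median of DMSO wells and -100% = zero luminescence signal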
Hsp70 act = Hsp70 transcriptional activators, primary screen, cell-based, HeLa, Hsp70 promoter luciferase, luminescence, 10 µM | actives 0.04% (n = 200,000) | activation, % at 10 µM | AID 1203, 2008 | HeLa Hsp70 promoter luciferase reporter; scaled: vehicle 0, proteasome-inhibitor control 100%;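 active means activation above the mean across all tested compounds plus 3 SD, cutoff set per campaign, cut at about 5.5% in these data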;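 further: 100% = MG132 at 30 µM as the positive control and 0% = DMSO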
AHR activator = AHR activators, primary screen, cell-based, luminescence, luciferase reporter, human; AHR-responsive luciferase reporter cells; AID 2796, 2010; actives 2.5% (n = 320,000); activation, % at 5 µM; Aryl hydrocarbon receptor (Homo sapiens), P35869; in the data active means activation above about 47%;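 further: 0% = vehicle wells and 100% = reference agonist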
Target sequence (P35869 whole entry, looked up): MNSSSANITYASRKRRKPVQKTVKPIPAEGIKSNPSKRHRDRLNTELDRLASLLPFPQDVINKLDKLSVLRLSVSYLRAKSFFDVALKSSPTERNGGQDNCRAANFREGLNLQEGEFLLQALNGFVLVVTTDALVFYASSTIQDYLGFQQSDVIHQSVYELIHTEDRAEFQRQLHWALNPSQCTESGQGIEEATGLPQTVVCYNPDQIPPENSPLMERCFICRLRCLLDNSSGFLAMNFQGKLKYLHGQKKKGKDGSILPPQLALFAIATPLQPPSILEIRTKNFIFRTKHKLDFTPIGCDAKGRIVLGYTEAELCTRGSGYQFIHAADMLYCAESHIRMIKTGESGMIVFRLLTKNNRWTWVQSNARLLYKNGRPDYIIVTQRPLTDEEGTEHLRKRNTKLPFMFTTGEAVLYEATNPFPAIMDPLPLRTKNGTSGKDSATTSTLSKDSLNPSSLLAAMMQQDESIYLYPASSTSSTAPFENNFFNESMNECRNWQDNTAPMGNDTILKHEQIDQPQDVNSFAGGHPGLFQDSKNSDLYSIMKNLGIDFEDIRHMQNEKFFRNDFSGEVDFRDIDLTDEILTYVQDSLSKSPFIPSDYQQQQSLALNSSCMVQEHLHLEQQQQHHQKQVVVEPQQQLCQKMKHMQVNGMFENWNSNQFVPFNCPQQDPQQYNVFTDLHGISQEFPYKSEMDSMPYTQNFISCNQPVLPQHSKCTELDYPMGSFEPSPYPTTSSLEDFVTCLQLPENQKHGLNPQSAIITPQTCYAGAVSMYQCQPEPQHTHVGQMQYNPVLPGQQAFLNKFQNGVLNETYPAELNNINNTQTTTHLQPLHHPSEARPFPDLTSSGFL
PolyA inh = polyadenylation inhibitors in yeast reporter cells, primary screen, luminescence, S. cerevisiae; S. cerevisiae SKY197-pL101 polyadenylation reporter, beta-gal luminescence; efflux-impaired pdr1/pdr3 knockout yeast; score 100 = 6 SD above DMSO; actives 0.02% (n = 300,000); activity score, % at 12 µM;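 active means lowest replicate activity score at least 50, where 100 means six control SD above control mean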;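 further: yeast exposed to compound for 9 h at 30 °C; higher score means more reporter readthrough which indicates perturbed polyadenylation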
STAT3 act = IL-6 driven STAT3 reporter potentiators, primary screen, U3A cells, luciferase, luminescence, MLSCN library; IL-6 STAT3-luciferase reporter; 100% = signal with IL-6 EC80 alone; activation (% of control), % at 5.6 µM; actives 0.91% (n = 190,000); AID 871, 2007;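 active means activation above the screen-wide mean of compound activation plus 3 SD, cut at about 130% in these data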;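 further: 0% = background luminescence of wells with medium and substrate only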
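Material: STAT1-lacking human U3A cells, STAT3 luciferase reporter | Benchmarks: IL-6-only wells as 100% reference | Probe or stimulus: IL-6 (33 ng/mL) | Timing: Compound 1 h, then IL-6 6 h at 37 °C | Detection: Luminescence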
* = called active by the depositor; . = no result given.

SMILES | PERK inhibitor | HSF1 inh | Hsp70 act | AHR activator | PolyA inh | STAT3 act
Cc1ccc(NCc2ccc(O)c3ncccc23)cc1C | 0.2 | 1.2 | 0.2 | 0.9 | 1.0 | 135.3*
CCOC(=O)Nc1sc2nc(C)cc(C)c2c1-n1cccc1 | -0.9 | . | -0.3 | 69.9* | -34.0 | 103.7
COc1ccc(OCCCn2cc(/C=C3/C(=N)N4C=C(C)SC4=NC3=O)c3ccccc32)cc1 | 0.8 | -9.4 | -0.4 | 18.7 | 14.6 | 103.4
Cc1ccc(C(=O)C(C)OC(=O)CN2C(=O)NC3(CCCC3)C2=O)cc1 (configuration not stated) | . | -2.4 | . | 2.7 | 9.5 | .
CNC(=S)NNc1ccccc1[N+](=O)[O-] | -0.2 | 7.4 | -0.2 | 7.7 | 38.2 | 117.2
S=C(NCc1ccc2[nH]c3c(c2c1)CCCC3)Nc1ccccc1Cl | 1.1 | 5.7 | -0.3 | 58.3* | -11.2 | 101.5
Fc1ccccc1NC(=S)Nn1cnnc1 | . | -1.2 | . | 2.1 | -12.6 | .
Cc1ccc(CCC(=O)Nc2ccc(C)c(C)c2)o1 | . | 2.8 | . | 1.1 | -19.5 | .
CC(=O)OCc1nc2ccccc2s1 | -0.3 | 0.9 | -0.1 | 15.7 | 18.7 | 163.2*
Cc1nc(C(=O)NNC(=O)c2cccc(Cl)c2)c(C(F)(F)F)o1 | 0.1 | -71.4* | . | 0.0 | -14.0 | .
Oc1cccc2ccc(/C=C/c3ccccc3Cl)nc12 | . | 0.1 | . | 15.5 | -8.3 | .
Cn1c(C=O)c(C#Cc2ccccc2)c2ccccc21 | . | . | . | 72.6* | . | .
CCCn1c(C)cs/c1=N\C(=S)Nc1ccccc1 | -0.1 | 13.0 | -0.2 | 48.2* | 9.9 | 97.4
COc1ccc(Nc2cc(C)nc3ncnn23)cc1Cl | . | 0.9 | . | 67.6* | -8.2 | .
COc1ccc2c(c1)c(C(=O)N/N=C/c1ccccc1Cl)c(C)n2C | -2.1 | 15.7 | . | 57.1* | 14.3 | .
Oc1ccc(C=Nc2ccccc2-c2nc3ccccc3[nH]2)cc1 | 1.0 | 17.8 | -0.2 | 73.7* | -0.4 | 100.2
COc1ccc(NC(=O)Nc2nnc(-c3ccccc3F)s2)cc1 | -0.4 | 14.1 | 0.0 | 71.5* | -1.2 | 102.2
COc1ccc(OC)c(N(CC(=O)Nc2ccccc2)S(C)(=O)=O)c1 | -0.6 | -65.2* | -0.2 | 2.8 | 20.6 | 101.2
CCC(=O)Nc1ccc(OCc2nc3ccccc3s2)cc1 | 1.6 | 18.2 | -0.2 | 57.8* | -7.3 | 131.6
COC(=O)c1cc(OC)c(OC)cc1NC(=O)c1oc2ccccc2c1C | 0.9 | . | -0.6 | . | . | 104.6
O=C(c1cccc([N+](=O)[O-])c1)N1CCN(S(=O)(=O)/C=C/c2ccccc2)CC1 | . | . | . | 10.7 | . | .
CCN(CC)CCn1c(=N)n(CC(=O)c2ccc(Br)s2)c2ccccc21 | -2.0 | 4.3 | . | 70.0* | -6.7 | .
O=C(Nc1cccc(-c2nc3ccccc3s2)c1)c1cccs1 | 1.0 | 12.4 | -0.3 | 45.6 | -10.5 | 101.3
O=C(Nc1ccc(C(=O)N2CCN(c3ccccc3)CC2)cc1)C1=CSCCO1 | . | 4.2 | . | 1.6 | 1.7 | .
O=C(O)c1ccc(N/N=C/c2ccc(-c3cc(Cl)ccc3Cl)o2)cc1 | 0.1 | -11.6 | . | 19.5 | -4.7 | .
SMILES | PERK inhibitor | HSF1 inh | Hsp70 act | AHR activator | PolyA inh | STAT3 act
Cc1ccccc1-n1nc(C(=O)O)cc1-c1ccccc1 | 3.1* | -2.5 | -0.2 | -0.7 | -3.3 | 100.3
CC(C(=O)NCc1cccnc1)c1ccc([N+](=O)[O-])cc1 (configuration not stated) | . | 0.5 | . | 1.3 | 0.6 | .
O=C(O)CSCC(=O)Nc1ccc(C2CCCCC2)cc1 | 0.0 | -78.4* | -0.7 | -14.3 | 7.8 | 23.2
CCCC1=[N+](CC(=O)c2ccccc2)CCn2c(C)ccc21 | 1.4 | -3.9 | -0.1 | 49.5* | 18.2 | 116.3
O=C(Nc1ccc(N2CCCCC2)cc1)c1ccccn1 | 0.3 | -66.9* | -0.7 | -8.7 | -3.0 | 8.5
CC1(C)CC(=O)C(N=Nc2ccc(F)cc2)=C(O)C1 | 1.4 | 3.4 | . | -1.1 | -2.9 | .
c1ccc(C2c3[nH]c4ccccc4c3CCN2Cc2cccn2-c2ccccn2)nc1 (configuration not stated) | -1.4 | -3.8 | . | 15.0 | -4.3 | .
COc1cc(OC)cc(-c2cc(N)n(S(=O)(=O)c3cccc4nsnc34)n2)c1 | 0.4 | . | . | 54.6* | 5.2 | .
N/C(=N\OC(=O)c1ccc2c(c1)OCO2)c1cccnc1 | 1.3 | 0.6 | -0.4 | 67.2* | 11.3 | 91.3
CCc1ccc(S(=O)(=O)Nc2cc(SCC(=O)O)c(O)c3ccccc23)cc1 | 0.2 | 9.7 | 0.1 | 52.9* | 7.4 | 109.3
Cc1cc2ncn(-c3ncccc3[N+](=O)[O-])c2cc1C | . | -5.7 | . | 47.7* | -0.8 | .
CCOc1ccccc1NC(=O)c1oc2ccccc2c1NC(=O)C1CCCO1 (configuration not stated) | 0.1 | -0.5 | 0.1 | 49.2* | 8.8 | 100.0
O=C(N/N=C/c1ccccn1)c1sc2ccccc2c1Cl | 0.3 | -11.4 | . | 8.8 | -72.0 | .
CCn1ncc(Cl)c1C(=O)Nc1cc([N+](=O)[O-])ccc1OC | 0.4 | 0.0 | -0.2 | 59.9* | 0.0 | 84.8
O=C(Nc1ccc2c(c1)OCCO2)c1ccccn1 | 0.1 | -5.8 | -0.2 | 9.4 | 2.3 | 45.1
COc1ccccc1C(=O)COC(=O)CNS(=O)(=O)c1ccc(C)c(C)c1 | . | 1.1 | . | 1.4 | 22.4 | .
CCOC(=O)c1ccc(NC(=O)CN2CCN(Cc3ccccc3)CC2)cc1 | 0.8 | -7.5 | 1.0 | -1.9 | -4.9 | 105.0
CCCn1nnc(NC(=S)NC(=O)c2ccccc2OC)n1 | . | . | . | 56.9* | . | .
NS(=O)(=O)c1ccc(-c2ccc(/C=N/Nc3ccc(C(=O)O)cc3)o2)cc1 | 3.0* | -14.0 | . | 0.2 | -9.3 | .
O=c1c2[nH]c3ccc(Cl)cc3c2ncn1CCN1CCCCC1 | -0.9 | 13.1 | -0.5 | 10.6 | 0.0 | 91.6
COc1ccc(C(C)(C)C)cc1NC(=O)Nc1ccc2c(c1)OCO2 | -0.1 | -34.3 | -0.1 | 78.9* | 13.3 | 119.6

Bioassay records from PubChem.
